{"source": "paper PMC4582152", "about": "(International Journal of Biological Sciences, 2015)", "key": {"[1]": {"system": "DhelOBP21-T119N mutant", "assay": "Competitive fluorescence binding assay with 1-NPN as probe, mutant T119N", "design": "species or system Dastarcus helophoroides", "settings": "for Binding affinity of mutant T119N compared with DhelOBP-WT: pH 5.0; for Binding ability of mutant T119N compared with DhelOBP-WT: pH 7.4", "outline": "(§1)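 Competitive displacement at pH 7.4 or pH 5.0: 2 μM recombinant protein with a standard concentration of 1-NPN, titrated with aliquots of odorant volatiles (stocks in methanol). Fluorescence is read as for the 1-NPN titration. IC50 is the competitor concentration that halves the initial fluorescence. Ki = IC50/(1+[1-NPN]/K1-NPN), using the Scatchard Kd. Three independent measurements; reported as 1/Ki*1000.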"}, "[2]": {"system": "DhelOBP21-I84N mutant", "assay": "Competitive fluorescence binding assay with 1-NPN as probe, mutant I84N", "design": "species or system Dastarcus helophoroides", "outline": "as §1"}}, "data": [{"smiles": "CC12CCC(CC1=O)C2(C)C", "note": "(stereo not shown) [Camphor, camphor]", "values": [{"measurement": "Binding affinity of mutant T119N compared with DhelOBP-WT", "setting": "[1]", "value": "did not show any apparent difference"}, {"measurement": "Binding affinity of mutant I84N compared with DhelOBP-WT", "setting": "[2]; pH 5.0", "value": "did not show any apparent difference"}]}, {"smiles": "CC1=CCC(=C(C)C)CC1", "note": "[Terpinolene]", "values": [{"measurement": "Binding affinity of mutant T119N compared with DhelOBP-WT", "setting": "[1]", "value": "relatively higher affinity"}, {"measurement": "Binding affinity of mutant I84N compared with DhelOBP-WT", "setting": "[2]; pH 7.4", "value": "better than with DhelOBP-WT"}]}, {"smiles": "C=C1C2CCC(C2)C1(C)C", "note": "(stereo not shown) [Camphene, camphene]", "values": [{"measurement": "Binding affinity of mutant T119N compared with DhelOBP-WT", "setting": "[1]", "value": "did not show any apparent difference"}, {"measurement": "Binding ability of mutant T119N compared with DhelOBP-WT", "setting": "[1]", "value": "declined significantly"}, {"measurement": "Binding affinity of mutant I84N compared with DhelOBP-WT", "setting": "[2]; pH 5.0", "value": "did not show any apparent difference"}]}, {"smiles": "C=CC(=C)CCC=C(C)C", "note": "[Myrcene, myrcene]", "values": [{"measurement": "Binding ability of mutant T119N compared with DhelOBP-WT", "setting": "[1]", "value": "declined significantly"}]}, {"smiles": "Cc1cc(C(C)(C)C)c(O)c(C(C)(C)C)c1", "note": "[Butylated hydroxytoluene, butylated hydroxytoluene]", "values": [{"measurement": "Binding ability of mutant T119N compared with DhelOBP-WT", "setting": "[1]", "value": "greater binding ability"}, {"measurement": "Binding affinity of mutant I84N compared with DhelOBP-WT", "setting": "[2]; pH 5.0", "value": "relatively higher affinities"}]}]}
